The text below walks through data of ChEMBL document CHEMBL1799918, “Growth inhibitory activities of oxyprenylated and non-prenylated naturally occurring phenylpropanoids in cancer cell lines” (Bioorg Med Chem Lett, 2011).

One assay relates to PC-3. Kind of assay: Cytotoxicity against human PC3 cells after 72 hrs by MTT assay. The assay is classed as functional, cell-based. As to conditions: PC-3, 72 h. The method in brief:
(§1)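 MTT colorimetric assay on human cancer cell lines; IC50 growth inhibitory concentration determined in vitro for each compound.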
(Formazan colour is commonly taken as a measure of viable cells.)

The next assay concerns SK-MEL-28. In words: Cytotoxicity against human SK-MEL-28 cells after 72 hrs by MTT assay. The assay is classed as functional, cell-based. As to conditions: SK-MEL-28, 72 h. The method in brief: as §1
Assay [1] can be described thus: Induction of human U373 cell death assessed as morphological changes at MTT assay-related IC50 after 72 hrs by quantitative video microscopy. It is filed as functional, U-373MG ATCC.
The test system of another assay is A549. Kind of assay: Cytotoxicity against human A549 cells after 72 hrs by MTT assay. It is filed as functional, cell-based. As to conditions: A549, 72 h. The method in brief:
as §1

Assay [2] can be described thus: Cytotoxicity against human OE21 cells after 72 hrs by MTT assay. The assay is classed as functional, cell-based. As to conditions: OE21, 72 h. In a few lines: as §1
For another assay, the system named is LoVo. In words: Cytotoxicity against human LoVo cells after 72 hrs by MTT assay. The assay is classed as functional, cell-based. In a few lines: as §1
Assay [3] in a line: Cytotoxicity against human U373 cells assessed as growth inhibition at MTT assay-related IC50 by quantitative video microscopy relative to control. The assay is classed as functional, U-373MG ATCC.
A short description of assay [4]: Cytotoxicity against human U373 cells after 72 hrs by MTT assay. As to conditions: U373 MG. It is filed as functional, cell-based, U-373MG ATCC. In a few lines: as §1

Regarding `CC(=O)c1c(O)cc(OC/C=C(\C)CC/C=C(\C)CCC=C(C)C)cc1O`, the IC50 in the assay with PC-3 was found to be 38 µM; with SK-MEL-28 it was 33 µM; in the assay on A549 it was 26 µM; in assay [2], 18 µM; in the assay on LoVo it was 32 µM; in assay [4] it was 33 µM. In addition, the Activity in assay [1] came to 42%. Besides, the “growth inhibition (GI)” value in assay [3] was found to be 70%.

On to `CC(C)=CCOc1ccc2ccc(=O)oc2c1O`, for which the IC50 in the assay with PC-3 was over 100 µM; in the assay with SK-MEL-28, over 100 µM; in the assay on A549 it was over 100 µM; in assay [2] it was over 100 µM; with LoVo it was 92 µM; in assay [4] it was over 100 µM.

On to `COc1cc(C(=O)O)ccc1OCC=C(C)C`, for which the IC50 (in the assay on PC-3; in the assay on SK-MEL-28; in the assay on A549; in assay [2]; in the assay with LoVo; in assay [4]) was over 100 µM in each case.

`CC(=O)c1ccc(OCC=C(C)C)cc1O`: the IC50 (with PC-3; in the assay with SK-MEL-28; in the assay on A549; in assay [2]; in the assay on LoVo; in assay [4]) was over 100 µM throughout.

In the case of `CC(C)=CCC/C(C)=C/COc1cc(O)c2c(c1)C(=O)c1cc(C)cc(O)c1C2=O`, the IC50 with PC-3 was 30 µM; in the assay with SK-MEL-28, 40 µM; with A549 it was 32 µM; in assay [2], over 100 µM; in the assay with LoVo, 14 µM; in assay [4], 18 µM. Further, the Activity in assay [1] turned out to be 100%. Further, the “growth inhibition (GI)” value in assay [3] came out at 90%.

As for `COc1cc(/C=C/C=O)cc(OC)c1OCC=C(C)C`, the IC50 with PC-3 was 28 µM; in the assay on SK-MEL-28, 32 µM; with A549, 68 µM; in assay [2], 29 µM; in the assay on LoVo, 31 µM; in assay [4], 30 µM. The Activity in assay [1] is given as 100%. The “growth inhibition (GI)” value in assay [3] was determined as 90%.

Consider `COc1cc(/C=C/C=O)ccc1OC/C=C(\C)CCC=C(C)C`, for which the IC50 with PC-3 is 24 µM; in the assay with SK-MEL-28, 28 µM; in the assay with A549, 5 µM; in assay [2] it was 34 µM; in the assay on LoVo it was 12 µM; in assay [4] it was 7 µM. In addition, the Activity in assay [1] is 26%. Besides, the “growth inhibition (GI)” value in assay [3] is recorded as 80%.

As for `COc1cc(/C=C/CO)cc(OC)c1OCC=C(C)C`, the half-maximal inhibitory concentration (IC50) (with PC-3; in the assay with SK-MEL-28; with A549; in assay [2]; in the assay with LoVo; in assay [4]) was over 100 µM each time.

Regarding `COc1cc(/C=C/CO)ccc1OC/C=C(\C)CCC=C(C)C`, the 50% inhibitory concentration (IC50) in the assay on PC-3 stood at 21 µM; with SK-MEL-28 it was 31 µM; in the assay on A549 it was 29 µM; in assay [2] it was 23 µM; in the assay with LoVo, 27 µM; in assay [4], 25 µM. The Activity in assay [1] came to 41%. In addition, the “growth inhibition (GI)” value in assay [3] was 80%.

Turning to `COc1cc(/C=C/CO)cc(OC)c1O`, the IC50 in the assay on PC-3 is over 100 µM; with SK-MEL-28, over 100 µM; in the assay with A549, over 100 µM; in assay [2] it was 80 µM; in the assay with LoVo, over 100 µM; in assay [4], over 100 µM.

Turning to `CC(C)=CCC/C(C)=C/COc1ccc(/C=C/C(=O)O)cc1`, the IC50 (with PC-3; in the assay with SK-MEL-28; with A549; in assay [2]; in the assay with LoVo; in assay [4]) was over 100 µM throughout.

`COc1cc(/C=C/C(=O)O)ccc1OC/C=C(\C)CCC=C(C)C`: the IC50 (in the assay with PC-3; in the assay on SK-MEL-28; in the assay with A549; in assay [2]; in the assay with LoVo; in assay [4]) was over 100 µM in each case.

For the molecule `CC(=O)c1ccc(O)cc1O`, the 50% inhibitory concentration (IC50) was over 100 µM in the assay with PC-3; over 100 µM in the assay with SK-MEL-28; over 100 µM in the assay with A549; 45 µM in assay [2]; 97 µM in the assay with LoVo; over 100 µM in assay [4].

For `CC(=O)c1c(O)cc(OC/C=C(\C)CCC=C(C)C)cc1O`, the IC50 in the assay on PC-3 was determined as 48 µM; with SK-MEL-28 it was 40 µM; in the assay with A549, 34 µM; in assay [2], 34 µM; in the assay on LoVo it was 35 µM; in assay [4] it was 29 µM. In assay [1], the Activity was found to be 15%. The “growth inhibition (GI)” value in assay [3] came out at 80%.

For `CC(C)=CCOc1ccc(C(=O)/C=C/c2ccc(O)cc2)c(O)c1`, the IC50 in the assay with PC-3 is over 100 µM; in the assay with SK-MEL-28 it was over 100 µM; in the assay on A549, 66 µM; in assay [2] it was 58 µM; in the assay with LoVo it was 57 µM; in assay [4], 87 µM. In addition, the Activity in assay [1] worked out at 17%. Further, the “growth inhibition (GI)” value in assay [3] was 70%.

For the molecule `CC(=O)c1ccc(OC/C=C(\C)CCC=C(C)C)cc1O`, the IC50 in the assay with PC-3 turned out to be 27 µM; in the assay with SK-MEL-28 it was 44 µM; with A549 it was 51 µM; in assay [2] it was 37 µM; with LoVo, 38 µM; in assay [4], 48 µM. For the same molecule, the Activity in assay [1] came to 17%. For the same molecule, the “growth inhibition (GI)” value in assay [3] is 80%.

In the case of `O=C(/C=C/c1ccccc1)c1ccc(O)cc1O` [2',4'-DIHYDROXYCHALCONE], the IC50 is over 100 µM with PC-3; 75 µM in the assay on SK-MEL-28; over 100 µM in the assay with A549; 49 µM in assay [2]; 81 µM in the assay with LoVo; over 100 µM in assay [4].

Consider `CC(=O)c1c(O)cc(O)cc1O` [2,4,6-TRIHYDROXYACETOPHENONE], for which the IC50 in the assay on PC-3 was over 100 µM; with SK-MEL-28, over 100 µM; with A549 it was 100 µM; in assay [2], 42 µM; in the assay on LoVo it was 90 µM; in assay [4], over 100 µM.

On to `CC(C)=CCOc1ccc2ccc(=O)oc2c1` [7-PRENYLOXYCOUMARIN], for which the concentration for half-maximal inhibition (IC50) in the assay with PC-3 was over 100 µM; with SK-MEL-28, over 100 µM; with A549 it was over 100 µM; in assay [2], 79 µM; in the assay with LoVo, 82 µM; in assay [4], over 100 µM.

Consider `CC(C)=CCC/C(C)=C/COc1ccc2ccc(=O)oc2c1` [AURAPTENE], for which the half-inhibitory concentration (IC50) with PC-3 stood at 65 µM; in the assay on SK-MEL-28, 87 µM; in the assay with A549, 82 µM; in assay [2], 58 µM; with LoVo it was 66 µM; in assay [4] it was 82 µM. Besides, in assay [1], the Activity is 58%. Besides, the “growth inhibition (GI)” value in assay [3] is on record as 90%.

As to `COc1cc(/C=C/C(=O)O)ccc1OCC=C(C)C` [BOROPINIC ACID], the half-inhibitory concentration (IC50) (with PC-3; in the assay on SK-MEL-28; with A549; in assay [2]; in the assay on LoVo; in assay [4]) was over 100 µM in each case.

Turning to `COc1cc(/C=C/CO)ccc1O` [CONIFERYL ALCOHOL], the IC50 with PC-3 was 84 µM; in the assay on SK-MEL-28, over 100 µM; in the assay on A549, 85 µM; in assay [2] it was 60 µM; in the assay on LoVo, 64 µM; in assay [4] it was 97 µM. In assay [1], the Activity is on record as 26%. Besides, in assay [3], the “growth inhibition (GI)” value is reported as 80%.

Regarding `CC(C)=CCOc1ccc(C(=O)/C=C/c2ccccc2)c(O)c1` [CORDOIN], the IC50 in the assay with PC-3 was 71 µM; in the assay with SK-MEL-28 it was 81 µM; in the assay with A549, 54 µM; in assay [2], 39 µM; in the assay with LoVo, 58 µM; in assay [4], 53 µM. Moreover, the Activity in assay [1] is 88%. For the same molecule, the “growth inhibition (GI)” value in assay [3] came out at 95%.

On to `O=C(O)/C=C/c1ccc(O)cc1` [COUMARIC ACID], for which the IC50 in the assay on PC-3 was over 100 µM; in the assay with SK-MEL-28, over 100 µM; in the assay with A549, over 100 µM; in assay [2] it was 66 µM; in the assay on LoVo it was 82 µM; in assay [4], over 100 µM.

For `Cc1cc(O)c2c(c1)C(=O)c1cc(O)cc(O)c1C2=O` [EMODIN], the IC50 in the assay with PC-3 turned out to be 35 µM; with SK-MEL-28 it was 35 µM; in the assay on A549, 28 µM; in assay [2] it was 29 µM; in the assay with LoVo, 27 µM; in assay [4], 31 µM. Moreover, in assay [1], the Activity amounted to 99%. Moreover, in assay [3], the “growth inhibition (GI)” value is recorded as 90%.

Turning to `COc1cc(/C=C/C(=O)O)ccc1O` [FERULATE], the IC50 is over 100 µM in the assay on PC-3; over 100 µM in the assay on SK-MEL-28; over 100 µM in the assay on A549; 68 µM in assay [2]; 95 µM in the assay with LoVo; over 100 µM in assay [4].

In the case of `O=C(O)c1ccc(O)cc1` [PARABEN], the IC50 in the assay on PC-3 was over 100 µM; with SK-MEL-28, over 100 µM; in the assay on A549, over 100 µM; in assay [2], 71 µM; with LoVo, 94 µM; in assay [4] it was over 100 µM.

Take `O=c1ccc2ccc(O)cc2o1` [UMBELLIFERONE]: the 50% inhibitory concentration (IC50) in the assay on PC-3 is over 100 µM; in the assay on SK-MEL-28, over 100 µM; in the assay on A549, over 100 µM; in assay [2], 33 µM; in the assay on LoVo, 97 µM; in assay [4], over 100 µM.

On to `CC(C)=CCOc1ccc(C(=O)O)cc1` [VALENCIC ACID], for which the IC50 (in the assay with PC-3; with SK-MEL-28; with A549; in assay [2]; with LoVo; in assay [4]) was over 100 µM throughout.

Consider `COc1cc(C(=O)O)ccc1O` [VANILLIC ACID], for which the IC50 in the assay on PC-3 is over 100 µM; in the assay on SK-MEL-28 it was over 100 µM; in the assay on A549, over 100 µM; in assay [2], 61 µM; in the assay on LoVo it was 91 µM; in assay [4] it was over 100 µM.

As a reminder, the IC50 is the concentration at which inhibition is half-maximal. Read a high IC50 as lower potency.
